Laboratory results: ChEMBL document CHEMBL1811907, “Chemical and biological evaluation of dipeptidyl boronic acid proteasome inhibitors for use in prodrugs and pro-soft drugs targeting solid tumors” (J Med Chem, 2011)

System: HEK293
Assay: Ratio of IC50 for intracellular chymotrypsin-like activity of 20S proteasome in human HEK293 cells to IC50 for in vitro chymotrypsin-like activity of 20S proteasome
Format: cell-based
Details: not given

Structure (SMILES)	Ratio IC50
CC(C)C[C@H](NC(=O)[C@H](C)N)B(O)O	> 200
CC(C)C[C@H](NC(=O)[C@@H](N)Cc1c[nH]c2ccccc12)B(O)O	> 30
CC(C)C[C@H](NC(=O)[C@@H](N)Cc1ccc(F)cc1)B(O)O	> 170
CC(C)C[C@H](NC(=O)[C@@H](N)Cc1ccc(O)cc1)B(O)O	> 240
CC(C)C[C@H](NC(=O)CN)B(O)O	> 470
CNCC(=O)N[C@@H](CC(C)C)B(O)O	> 260
CC(C)C[C@H](NC(=O)[C@@H](N)Cc1ccccc1)B(O)O	> 270

System: HEK293
Assay: Metabolic stability in human HEK293 cells assessed as cell lysate-mediated compound degradation at 10^-4 M after 24 hrs by LCMS analysis
Format: ADME, cell-based
Details: hek293, 24 h, 100 µM

Stability	Structure (SMILES)
Stable	CC(C)C[C@H](NC(=O)[C@H](C)N)B(O)O
Stable	CC(C)C[C@H](NC(=O)CN)B(O)O
Stable	CC(C)C[C@H](NC(=O)[C@@H](N)Cc1ccccc1)B(O)O

System: not listed separately
Assay: Ratio of CC50 for human follicular small-cell lymphocytic leukemia cells to IC50 for intracellular chymotrypsin-like activity of 20S proteasome in human HEK293 cells
Details: not given

Structure (SMILES)	Ratio CC50/IC50
CC(C)C[C@H](NC(=O)[C@H](C)N)B(O)O	<0.3
CC(C)C[C@H](NC(=O)[C@@H](N)Cc1c[nH]c2ccccc12)B(O)O	<0.4
CC(C)C[C@H](NC(=O)[C@@H](N)Cc1ccc(F)cc1)B(O)O	<0.01
CC(C)C[C@H](NC(=O)[C@@H](N)Cc1ccc(O)cc1)B(O)O	<0.02
CC(C)C[C@H](NC(=O)CN)B(O)O	<0.07
CNCC(=O)N[C@@H](CC(C)C)B(O)O	<0.07
CC(C)C[C@H](NC(=O)[C@@H](N)Cc1ccccc1)B(O)O	<0.01

System: not listed separately
Assay: Metabolic stability in human FSCLL cells assessed as cell lysate-mediated compound degradation at 10^-4 M after 24 hrs by LCMS analysis
Format: ADME, cell-based
Details: 100 µM

Stability	Structure (SMILES)
Stable	CC(C)C[C@H](NC(=O)[C@H](C)N)B(O)O
Stable	CC(C)C[C@H](NC(=O)CN)B(O)O
Stable	CC(C)C[C@H](NC(=O)[C@@H](N)Cc1ccccc1)B(O)O

System: not listed separately
Assay: Inhibition of chymotrypsin-like activity of 20S proteasome using suc-LLVY-AMC as substrate preincubated for 10 mins before substrate addition at pH 2.0 by fluorescence assay
Details: not given
Summary of the method: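 Inhibitor from 0.1 M ethanol stock diluted into pH 2.0 buffer (0.148 M HCl, 0.052 M KCl) and equilibrated overnight at room temperature (24 h per text). 20S proteasome SDS-activated, preincubated 10 min with inhibitor; Suc-LLVY-AMC added; fluorescence (ex 360/em 460 nm) read after 30 min. Assay-well pH checked. Quadruplicates; variable-slope sigmoidal fit.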

Structure (SMILES)	IC50
CC(C)C[C@H](NC(=O)[C@H](C)N)B(O)O	50 nM
CC(C)C[C@H](NC(=O)[C@@H](N)Cc1ccc(F)cc1)B(O)O	60 nM
CC(C)C[C@H](NC(=O)[C@@H](N)Cc1ccc(O)cc1)B(O)O	42 nM
CNCC(=O)N[C@@H](CC(C)C)B(O)O	39 nM
CC(C)C[C@H](NC(=O)[C@@H](N)Cc1ccccc1)B(O)O	37 nM

Now those with a lower IC50, led by results:

IC50	Structure (SMILES)
29 nM	CC(C)C[C@H](NC(=O)[C@@H](N)Cc1c[nH]c2ccccc12)B(O)O
21 nM	CC(C)C[C@H](NC(=O)CN)B(O)O

System: not listed separately
Assay: Metabolic stability in human FSCLL cells assessed as aminopeptidase-mediated compound degradation at 10^-4 M after 24 hrs by LCMS analysis
Format: ADME, cell-based
Details: 100 µM
Summary of the method: (§1)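 Intact cells, 2 × 10⁶ in 900 μL medium, incubated with inhibitor at 10⁻⁴ M for 24 h, 37 °C, 5% CO₂. Aliquots taken at time points and quenched in 1 M HCl containing Trp-Tyr internal standard. Analysed by ESI LCMS on C18 reversed phase.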

Stability	Structure (SMILES)
Stable	CC(C)C[C@H](NC(=O)[C@H](C)N)B(O)O
Stable	CC(C)C[C@H](NC(=O)CN)B(O)O
Stable	CC(C)C[C@H](NC(=O)[C@@H](N)Cc1ccccc1)B(O)O

System: not listed separately
Assay: Ratio of CC50 for human follicular small-cell lymphocytic leukemia cells to IC50 for chymotrypsin-like activity of 20S proteasome at pH 2.0
Details: not given

Structure (SMILES)	Ratio CC50/IC50
CC(C)C[C@H](NC(=O)[C@H](C)N)B(O)O	64
CC(C)C[C@H](NC(=O)[C@@H](N)Cc1c[nH]c2ccccc12)B(O)O	14
CC(C)C[C@H](NC(=O)[C@@H](N)Cc1ccc(F)cc1)B(O)O	1.3
CC(C)C[C@H](NC(=O)[C@@H](N)Cc1ccc(O)cc1)B(O)O	4
CC(C)C[C@H](NC(=O)CN)B(O)O	30
CNCC(=O)N[C@@H](CC(C)C)B(O)O	4.1
CC(C)C[C@H](NC(=O)[C@@H](N)Cc1ccccc1)B(O)O	2.4

System: not listed separately
Assay: Inhibition of chymotrypsin-like activity of 20S proteasome using suc-LLVY-AMC as substrate preincubated for 10 mins before substrate addition at pH 7.6 by fluorescence assay
Details: not given
Summary of the method: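 Inhibitor from 0.1 M ethanol stock diluted into pH 7.6 buffer (25 mM HEPES, 0.5 mM EDTA) and equilibrated overnight at room temperature (24 h per text). SDS-activated 20S proteasome preincubated 10 min with inhibitor before Suc-LLVY-AMC; fluorescence ex 360/em 460 nm after 30 min. Quadruplicates; variable-slope sigmoidal fit.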

Structure (SMILES)	IC50
CC(C)C[C@H](NC(=O)[C@H](C)N)B(O)O	360 nM
CC(C)C[C@H](NC(=O)[C@@H](N)Cc1ccc(F)cc1)B(O)O	130 nM
CC(C)C[C@H](NC(=O)[C@@H](N)Cc1ccc(O)cc1)B(O)O	120 nM
CNCC(=O)N[C@@H](CC(C)C)B(O)O	2200 nM
CC(C)C[C@H](NC(=O)[C@@H](N)Cc1ccccc1)B(O)O	140 nM

The next lines start with the values.

IC50	Structure (SMILES)
100 nM	CC(C)C[C@H](NC(=O)[C@@H](N)Cc1c[nH]c2ccccc12)B(O)O
430 nM	CC(C)C[C@H](NC(=O)CN)B(O)O

System: HEK293
Assay: Metabolic stability in human HEK293 cells assessed as aminopeptidase-mediated compound degradation at 10^-4 M after 24 hrs by LCMS analysis
Format: ADME, cell-based
Details: hek293, 24 h, 100 µM
Summary of the method: as §1

Stability	Structure (SMILES)
Stable	CC(C)C[C@H](NC(=O)[C@H](C)N)B(O)O
Stable	CC(C)C[C@H](NC(=O)CN)B(O)O
Stable	CC(C)C[C@H](NC(=O)[C@@H](N)Cc1ccccc1)B(O)O

System: not listed separately
Assay: Cytotoxicity against human FSCLL cells after 24 hrs by MTT assay
Format: cell-based
Details: not given
Summary of the method: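 Cells seeded at 3.2 × 10⁴ per well, grown 24 h at 37 °C, 5% CO₂, then exposed to inhibitor dilutions 24 h. Inhibitor from 0.1 M ethanol stock, pre-equilibrated overnight in pH 2.0 or pH 7.6 buffer. MTT (5 mg/mL) added for 3 h; formazan dissolved overnight in acidic Triton/isopropanol; A570 read. Quadruplicates; variable-slope sigmoidal fit.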

Structure (SMILES)	CC50 at 24 h
CC(C)C[C@H](NC(=O)[C@H](C)N)B(O)O	3200 nM
CC(C)C[C@H](NC(=O)[C@@H](N)Cc1c[nH]c2ccccc12)B(O)O	400 nM
CC(C)C[C@H](NC(=O)[C@@H](N)Cc1ccc(F)cc1)B(O)O	79 nM
CC(C)C[C@H](NC(=O)[C@@H](N)Cc1ccc(O)cc1)B(O)O	160 nM
CC(C)C[C@H](NC(=O)CN)B(O)O	670 nM
CNCC(=O)N[C@@H](CC(C)C)B(O)O	160 nM
CC(C)C[C@H](NC(=O)[C@@H](N)Cc1ccccc1)B(O)O	90 nM

System: not listed separately
Assay: Inhibition of intracellular chymotrypsin-like activity of 20S proteasome in human HEK293 cells after 24 hrs by fluorescence plate reader
Format: cell-based
Details: HEK293, 24 h
Summary of the method: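 HEK 293 ZsGreen proteasome-sensor cells (stable ZsGreen–ornithine decarboxylase degron fusion, G418 maintenance) seeded 3.2 × 10⁴ per well, grown 24 h. Then 24 h with inhibitor at 37 °C, 5% CO₂. Cells lysed in HEPES/EDTA/5% Triton buffer for 1 h; fluorescence ex 485/em 535 nm. Quadruplicates; variable-slope sigmoidal fit.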

Structure (SMILES)	IC50
CC(C)C[C@H](NC(=O)[C@H](C)N)B(O)O	> 10000 nM
CC(C)C[C@H](NC(=O)[C@@H](N)Cc1ccc(F)cc1)B(O)O	> 10000 nM
CC(C)C[C@H](NC(=O)[C@@H](N)Cc1ccc(O)cc1)B(O)O	> 10000 nM
CNCC(=O)N[C@@H](CC(C)C)B(O)O	> 10000 nM
CC(C)C[C@H](NC(=O)[C@@H](N)Cc1ccccc1)B(O)O	> 10000 nM

Continued, values first:

IC50	Structure (SMILES)
> 1000 nM	CC(C)C[C@H](NC(=O)[C@@H](N)Cc1c[nH]c2ccccc12)B(O)O
> 10000 nM	CC(C)C[C@H](NC(=O)CN)B(O)O
